The text below walks through data of PMC8162940 (Nature chemical biology, 2021).

One test deals with IL-2. Put plainly: IL-2 secretion from stimulated Jurkat cells. The conditions noted are these: Jurkat cells pre-treated with 1 μM for 18h, then stimulated 24h. Type of test: cell-based, human. A digest of the protocol:
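Jurkat cells were pre-incubated 18 h with 1 μM test compound, then activated with ImmunoCult CD3/CD28 activator for 24 h, and supernatant IL-2 was measured by AlphaLISA. Mean ± SD of 3 (unstimulated) or 4 (stimulated) biological samples, representative of 2 experiments. Two-way ANOVA with Bonferroni correction.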

The target in another test is Ikaros (Mus musculus, UniProt Q03267+Q8C7D2, I391V). The test is described as follows: Ikaros levels in murine splenocytes, flow cytometry. The test is classed as cell-based. The conditions noted are these: Crbn^I391V/I391V but not wildtype cells, 1 μM, 16h.
Chain of Ikaros (Q03267 whole entry): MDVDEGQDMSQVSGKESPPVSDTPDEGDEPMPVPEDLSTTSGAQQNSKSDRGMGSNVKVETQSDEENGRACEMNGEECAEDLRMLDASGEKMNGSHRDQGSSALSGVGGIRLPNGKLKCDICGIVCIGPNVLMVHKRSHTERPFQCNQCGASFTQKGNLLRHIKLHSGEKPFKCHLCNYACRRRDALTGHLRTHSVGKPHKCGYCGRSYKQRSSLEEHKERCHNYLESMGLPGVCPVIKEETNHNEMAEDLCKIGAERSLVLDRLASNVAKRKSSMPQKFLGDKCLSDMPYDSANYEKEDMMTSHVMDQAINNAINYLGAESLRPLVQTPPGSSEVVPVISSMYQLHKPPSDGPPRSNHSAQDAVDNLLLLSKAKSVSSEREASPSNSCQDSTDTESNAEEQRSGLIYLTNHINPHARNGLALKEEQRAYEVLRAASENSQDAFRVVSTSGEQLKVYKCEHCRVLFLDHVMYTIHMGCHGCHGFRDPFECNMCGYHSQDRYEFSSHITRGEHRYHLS
Chain of Ikaros (Q8C7D2 whole entry I391V): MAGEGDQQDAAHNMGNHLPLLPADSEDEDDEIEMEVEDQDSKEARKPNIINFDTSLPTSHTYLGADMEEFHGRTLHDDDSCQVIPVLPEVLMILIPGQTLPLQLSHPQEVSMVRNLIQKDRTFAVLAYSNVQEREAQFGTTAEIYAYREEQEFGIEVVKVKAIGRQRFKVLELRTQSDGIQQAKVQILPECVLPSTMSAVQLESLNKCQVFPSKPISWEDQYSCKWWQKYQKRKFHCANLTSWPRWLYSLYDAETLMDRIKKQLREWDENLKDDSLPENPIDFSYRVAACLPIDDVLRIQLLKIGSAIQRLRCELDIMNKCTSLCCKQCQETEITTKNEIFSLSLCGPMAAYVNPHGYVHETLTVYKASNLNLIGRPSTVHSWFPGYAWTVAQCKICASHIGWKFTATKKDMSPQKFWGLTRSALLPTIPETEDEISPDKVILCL
Chain of Ikaros (Q3U1J4 whole entry partner): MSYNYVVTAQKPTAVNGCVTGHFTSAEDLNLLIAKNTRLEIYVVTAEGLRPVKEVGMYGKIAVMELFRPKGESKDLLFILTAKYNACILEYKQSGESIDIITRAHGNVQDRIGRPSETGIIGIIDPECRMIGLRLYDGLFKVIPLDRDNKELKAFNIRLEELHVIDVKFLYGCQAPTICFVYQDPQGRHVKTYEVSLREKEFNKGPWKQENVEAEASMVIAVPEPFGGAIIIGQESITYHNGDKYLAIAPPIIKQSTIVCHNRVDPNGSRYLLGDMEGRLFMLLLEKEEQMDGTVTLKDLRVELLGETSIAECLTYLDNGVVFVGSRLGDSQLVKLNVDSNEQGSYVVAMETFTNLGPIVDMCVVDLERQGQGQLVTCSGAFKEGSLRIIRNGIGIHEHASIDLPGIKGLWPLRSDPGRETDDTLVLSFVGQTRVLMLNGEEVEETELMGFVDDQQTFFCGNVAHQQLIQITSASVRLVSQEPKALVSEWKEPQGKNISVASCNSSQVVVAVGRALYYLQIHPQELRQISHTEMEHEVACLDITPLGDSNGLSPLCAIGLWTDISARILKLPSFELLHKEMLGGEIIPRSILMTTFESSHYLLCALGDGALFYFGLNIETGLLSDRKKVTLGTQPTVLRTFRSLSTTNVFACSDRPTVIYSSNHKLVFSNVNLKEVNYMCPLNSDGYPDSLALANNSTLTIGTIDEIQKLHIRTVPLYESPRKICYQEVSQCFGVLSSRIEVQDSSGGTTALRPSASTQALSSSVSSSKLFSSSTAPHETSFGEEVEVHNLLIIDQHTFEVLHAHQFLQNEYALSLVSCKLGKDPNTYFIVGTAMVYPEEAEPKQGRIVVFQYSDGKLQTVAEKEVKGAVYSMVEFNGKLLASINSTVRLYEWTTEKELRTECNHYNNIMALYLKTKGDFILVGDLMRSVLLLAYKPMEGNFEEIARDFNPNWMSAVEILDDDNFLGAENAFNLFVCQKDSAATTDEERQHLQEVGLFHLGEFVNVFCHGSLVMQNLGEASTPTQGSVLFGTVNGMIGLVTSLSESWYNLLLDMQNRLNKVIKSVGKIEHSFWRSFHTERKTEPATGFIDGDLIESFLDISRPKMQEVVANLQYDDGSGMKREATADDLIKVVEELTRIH

For the compound `Nc1cccc2c1CN(C1CCC(=O)NC1=O)C2=O` (centres unmarked) [lenalidomide], the IL-2 secretion entry in the test with IL-2 is “enhanced IL-2 secretion”. The “Ikaros degradation in splenocytes” value at Ikaros is listed as “induced selective degradation of Ikaros”.
